Most compounds without a hit are left out; they make up all but 4.1% or so of the library.
SMARCA2 act: SMARCA2 function activation, primary screen. MG213 cells, MMTV-luciferase reporter, dexamethasone, overnight. activation, % at 9.1 µM. 1% of 370,000 active; in the data active = activation above about 7.8%;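 note: 0% = vehicle wells and 100% = reference activator wells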
MPTP inh: permeability transition pore inhibition; isolated mouse mitochondria, Ca2+ swelling absorbance, 30 min; inhibition, % at 10 µM; 1.4% of 360,000 active; AID 602449;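 active = inhibition of 50% or more, scaled per plate between neutral and stimulator controls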;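 note: 0% = DMSO wells given calcium and 100% = 1 mM EGTA wells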
MC4R barr agon: agonists of human melanocortin 4 receptor (MC4R) beta-arrestin | U2OS MC4R beta-arrestin complementation, luminescence; percent of melanotan II response, DMSO zero | AID 540308 | 0.98% of 360,000 active | activation, % at 8.9 µM;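 active = activation above a per-plate cutoff, the mean activation of sample wells on that plate plus 3 SD, cut at about 8% in these data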
Target sequence (P32245 whole entry, looked up): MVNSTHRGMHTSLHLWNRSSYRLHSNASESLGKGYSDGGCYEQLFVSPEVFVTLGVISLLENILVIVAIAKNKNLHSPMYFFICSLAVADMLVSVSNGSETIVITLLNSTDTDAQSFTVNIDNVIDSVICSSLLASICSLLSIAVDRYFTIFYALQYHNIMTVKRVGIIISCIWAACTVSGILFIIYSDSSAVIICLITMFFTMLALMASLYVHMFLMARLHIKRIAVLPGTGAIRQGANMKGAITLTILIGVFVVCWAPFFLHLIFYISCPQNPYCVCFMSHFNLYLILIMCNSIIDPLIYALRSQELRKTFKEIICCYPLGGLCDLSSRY
MC4R antag cAMP: blocks human MC4R cAMP signaling; inhibition, % at 6.5 µM; MC4R-expressing cells, MTII-stimulated cAMP, LANCE TR-FRET; 0.48% of 360,000 active; AID 540295;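 active = inhibition above its plate's cutoff, the mean of tested wells on that plate plus 3 SD, cut at about 29% in these data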;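 note: 0% = Melanotan II alone and 100% = Melanotan II plus saturating MCL0020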
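system = U2OS cells with stable human MC4R expression | also added = Melanotan II challenge after compound preincubation | dosing = one concentration, 6.5 µM nominal | incubation = compound 30 min, challenge 1 h, detection 1 h | measured by = TR-FRET with Eu-cAMP and labeled anti-cAMP, 671 nm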
ATG4B inhibitor: blocks human ATG4B protease cleavage of LC3 substrate; Q9Y4P1; ATG4B cleavage of LC3-PLA2, NBD-HPC fluorescence, 1 h; inhibition, % at 8.33 µM; 0.51% of 340,000 active; AID 504462; in the data active = inhibition above about 40%
Rh123 counter: mitochondrial membrane potential, counter-screen; shares compounds with MPTP inh; isolated mitochondria, Rhodamine 123 fluorescence; inhibition, % at 10 µM; 78% of 5,000 active; in the data active = inhibition above about 22%;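 note: 0% = DMSO vehicle and 100% = positive control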
MPTP abs DR: dose response confirmation of mitochondrial permeability transition pore inhibitors; 58% of 780 active; isolated mitochondria swelling, absorbance; shares compounds with MPTP inh; IC50, µM; in the data active = IC50 below about 20 µM
MPTP counter DR: MPTP inhibitor counter-screen activity, dose response. 49% of 780 active. IC50, µM. AID 651564. shares compounds with MPTP inh. isolated mitochondria counterscreen, fluorescence read-out; in the data active = IC50 below about 80 µM
Active calls of the source: *.

What do the screens show for `Cc1nc2ccccc2n1Cc1ccccc1Br`?
SMARCA2 act: -6; MPTP inh: 73*; MC4R barr agon: -1; MC4R antag cAMP: 7; ATG4B inhibitor: -4; Rh123 counter: 81*

Results for CCN(CC)C(=O)[C@H]1C[C@@H]2[C@H](C[C@@H](c3ccccc3)[C@H]1C)N(c1ccc(F)cc1)C(=O)N2CCCOc1ccccc1 ?
SMARCA2 act: -6

Results for Cn1c(=O)c(C#N)c(-c2ccc(F)cc2)c2cc(C(=O)c3cc(Cl)cc(Cl)c3O)cnc21 ?
SMARCA2 act: -4; MPTP inh: 95*; MC4R barr agon: -3; MC4R antag cAMP: 15; ATG4B inhibitor: 3; Rh123 counter: 60*

Results for CCCCOc1ccc(C(=O)Nc2ccncc2)cc1 ?
SMARCA2 act: -1; MPTP inh: 102*; MC4R barr agon: -1; MC4R antag cAMP: -3; ATG4B inhibitor: -1; Rh123 counter: 111*

Results for CCN(CC)CCCNC(=O)/C(=C\c1cccn1C)NC(=O)c1cccs1 ?
SMARCA2 act: -2; MPTP inh: 3; MC4R barr agon: -1; MC4R antag cAMP: 2; ATG4B inhibitor: -1

What do the screens show for `Cc1nn(C)c(C(=O)NCc2ccc(Cl)cc2)c1Cl`?
SMARCA2 act: -7; MPTP inh: 93*; MC4R barr agon: -1; MC4R antag cAMP: 3; ATG4B inhibitor: 30; Rh123 counter: 86*

What do the screens show for `COc1ccc(NS(=O)(=O)c2ccc3oc4ccccc4c3c2)cn1`?
SMARCA2 act: -6; MPTP inh: 60*; MC4R barr agon: 4; MC4R antag cAMP: -6; ATG4B inhibitor: -6; Rh123 counter: 64*

What do the screens show for `CC(C)C1O/C(=N/C(=O)Nc2ccc(Cl)c(Cl)c2)NC1=O` (stereo unspecified)?
SMARCA2 act: -5; MPTP inh: 93*; MC4R barr agon: 5; MC4R antag cAMP: 1; ATG4B inhibitor: -10; Rh123 counter: 92*

How did Cc1cc(C(=O)NCCc2ccccc2)ccc1[N+](=O)[O-] do in these assays?
SMARCA2 act: 6; MPTP inh: 0; MC4R barr agon: 0; MC4R antag cAMP: 8; ATG4B inhibitor: -11

Results for C#CCOCCOCCOCCNc1nc(N2CCN(C(=O)CCCCCCCCCCNC(=O)Cn3cc(C[C@@H](C)O)nn3)CC2)nc(N2CCN(C(=O)CCCCCCCCCCNC(=O)Cn3cc(C[C@@H](C)O)nn3)CC2)n1 ?
SMARCA2 act: 1; MPTP inh: -2; MC4R barr agon: -1; MC4R antag cAMP: 14; ATG4B inhibitor: 0

What do the screens show for `O=C(Nc1cccc(F)c1)c1cc(S(=O)(=O)NCCC2=CCCCC2)ccc1F`?
SMARCA2 act: -7; MPTP inh: 63*; MC4R barr agon: -1; MC4R antag cAMP: 1; ATG4B inhibitor: -9; Rh123 counter: 78*

How did CCOC(=O)C1=C(C(=O)OCC)C2N(Cc3ccccc3)c3ccccc3[C@@]23C[C@@H](C(=O)OC)N(S(=O)(=O)c2ccc(C(F)(F)F)cc2)C3=N1 (stereo partly specified) do in these assays?
SMARCA2 act: 5

How did CCc1ccc(N(C(=O)c2ccco2)C(C(=O)NC2CCCC2)c2cccnc2)cc1 (stereo unspecified) do in these assays?
SMARCA2 act: -3; MPTP inh: 0; MC4R barr agon: -1; MC4R antag cAMP: 5; ATG4B inhibitor: -8

How did O=C(N=C1N(CC2CC2)CC2(C=C3CCCCC3n3c(=O)n(-c4ccccc4)c(=O)n32)N1C(=O)OCc1ccccc1)c1ccccc1 (stereo unspecified) do in these assays?
SMARCA2 act: -4

Results for CC(NCc1ccco1)C(=O)N1CCN(c2ccc(F)cc2)CC1 (stereo unspecified) ?
SMARCA2 act: 7

How did CN1CCCCC(NC(=O)c2ccc(F)cc2)C1=O (stereo unspecified) do in these assays?
SMARCA2 act: 1

How did O=C(NC(=S)Nc1nc(-c2cccc([N+](=O)[O-])c2)cs1)c1cc(Cl)ccc1Cl do in these assays?
SMARCA2 act: -1; MPTP inh: 57*; MC4R barr agon: 4; MC4R antag cAMP: -7; ATG4B inhibitor: 7; Rh123 counter: 13; MPTP abs DR: 19*; MPTP counter DR: <2.5*

What do the screens show for `C=CCNC(=O)Nc1ccc2c(c1)[C@@]1(CC(=O)N(CC(C)C)C1c1ccccc1)C(=O)N2C` (stereo partly specified)?
SMARCA2 act: -4

Results for CN1CCN(C(=O)c2ccc3c(=O)n(Cc4ccc(Cl)cc4)c(=S)[nH]c3c2)CC1 ?
SMARCA2 act: 2; MPTP inh: 93*; MC4R barr agon: -2; MC4R antag cAMP: 10; ATG4B inhibitor: 36; Rh123 counter: -13; MPTP abs DR: 18*; MPTP counter DR: >80

Results for Cc1c(NC(=O)C2CCCN(S(=O)(=O)c3cccc4ccccc34)C2)c(=O)n(-c2ccccc2)n1C (stereo unspecified) ?
SMARCA2 act: 1

Results for COc1ccc(CNC(=O)c2cccc3c(-c4ccc(F)c(F)c4)coc23)cc1OC ?
MPTP inh: 88*; MC4R barr agon: -1; MC4R antag cAMP: 3; Rh123 counter: 80*

How did CC(C)(C)N(Cc1cn(Cc2ccccc2)nn1)S(=O)(=O)c1ccc(F)cc1Br do in these assays?
SMARCA2 act: -6

What do the screens show for `Cc1nn(C(C)(C)C)c(C)c1/C=N/OC(=O)Nc1ccc(Cl)c(Cl)c1`?
SMARCA2 act: -11; MPTP inh: 73*; MC4R barr agon: 1; MC4R antag cAMP: 12; ATG4B inhibitor: -12; Rh123 counter: 76*

What do the screens show for `CC1CCC(NC(=O)c2cc3ccccc3cc2O)CC1` (stereo unspecified)?
SMARCA2 act: 3; MPTP inh: 87*; MC4R barr agon: 5; MC4R antag cAMP: 1; ATG4B inhibitor: -1; Rh123 counter: 94*

How did O=C(NCc1ccccn1)Nc1cc(Cl)cc(Cl)c1 do in these assays?
SMARCA2 act: 0; MPTP inh: 83*; MC4R barr agon: -1; MC4R antag cAMP: 3; ATG4B inhibitor: 12; Rh123 counter: 100*

What do the screens show for `COC(=O)C1=C(C)N(Cc2ccc(C(F)(F)F)cc2)C(=NCc2ccccc2C(F)(F)F)NC1c1cccc(Cl)c1` (stereo unspecified)?
SMARCA2 act: -1

What do the screens show for `CCOc1ccc(CCNC(=O)c2cc3ccsc3n2C)cc1OCC`?
SMARCA2 act: -1

High-throughput results as filed in PubChem BioAssay.
